In ChEMBL document CHEMBL1143334, “Peri-substituted hexahydro-indolones as novel, potent and selective human EP3 receptor antagonists” (Bioorg Med Chem Lett, 2009):
≈ marks a conversion by molar mass, not a printed value. Calls of active or inactive are those of the source. The rule behind the calls is not given here.

What was measured:
[1] = biological target: T1, Prostaglandin E2 receptor EP3 subtype (Homo sapiens, UniProt P43115); test: Displacement of [3H]PGE2 from human EP3 receptor
T1 sequence (P43115 whole entry): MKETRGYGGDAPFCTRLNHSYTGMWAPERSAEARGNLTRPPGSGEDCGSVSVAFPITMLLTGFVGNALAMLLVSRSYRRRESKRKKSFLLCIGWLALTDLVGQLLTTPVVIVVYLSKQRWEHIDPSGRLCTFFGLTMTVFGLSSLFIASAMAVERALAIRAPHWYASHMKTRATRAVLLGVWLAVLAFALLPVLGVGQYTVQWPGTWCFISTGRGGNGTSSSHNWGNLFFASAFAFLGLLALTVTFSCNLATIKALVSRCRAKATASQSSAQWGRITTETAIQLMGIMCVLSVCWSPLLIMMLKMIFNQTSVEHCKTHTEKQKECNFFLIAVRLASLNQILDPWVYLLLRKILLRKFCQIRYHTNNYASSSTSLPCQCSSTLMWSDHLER
How it was run: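 Displacement of [3H]-PGE2 from human EP3 receptor membrane preparations was run in buffer. IC50 values come from at least three experiments each.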

[2] = biological target: T2, Prostaglandin E2 receptor EP3 subtype (Homo sapiens) (UniProt P43115); test: Ratio of IC50 for human EP3 receptor in presence of 10% human serum to IC50 for human EP3 receptor in buffer
T2 sequence (whole entry): T1 sequence (P43115 whole entry)
How it was run: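 Displacement of [3H]-PGE2 from human EP3 membrane preparations was run both with 10% human serum and in buffer alone. Fold-shift is IC50 with serum divided by IC50 in buffer.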

[3] = Metabolic stability in rat liver microsomes after 30 mins; assay type: ADME, Microsome; conditions: read-out: Stability
How it was run: (§1)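 Compound was incubated 30 min with liver microsomes from each species. Percent parent remaining was measured by LC/MS/MS.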

[4] = Metabolic stability in human liver microsomes after 30 mins; assay type: ADME, Microsome; conditions: read-out: Stability; how it was run: as §1
[5] = biological target: T1, Prostaglandin E2 receptor EP3 subtype; test: Antagonist activity at human EP3 receptor expressed in CHO-K1 cells assessed as reversal of inhibition of forskolin-induced cAMP production; assay type: functional, cell-based
How it was run: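 CHO-K1 cells stably expressing human EP3 were exposed to increasing test compound concentrations for 10 min at 37 °C, with 5 μM forskolin plus 5 nM PGE2 present. Read-out was the block of PGE2's inhibition of the forskolin-induced cAMP rise, giving IC50.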

[6] = Aqueous solubility in 50 mM PSB buffer at pH 7.4 by HPLC analysis; assay type: physicochemical
How it was run: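 Samples were stirred overnight in 50 mM PSB buffer, pH 7.4, then filtered. Concentration was measured by HPLC against a 5-point standard curve, giving thermodynamic solubility.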

Homo sapiens [7] = species: Homo sapiens; test: Selectivity of human EP1 receptor over human EP3 receptor
[8] = biological target: T3, Prostaglandin E2 receptor EP1 subtype (Homo sapiens, UniProt P34995); test: Binding affinity to human EP1 receptor by radioligand binding assay
T3 sequence (P34995 whole entry): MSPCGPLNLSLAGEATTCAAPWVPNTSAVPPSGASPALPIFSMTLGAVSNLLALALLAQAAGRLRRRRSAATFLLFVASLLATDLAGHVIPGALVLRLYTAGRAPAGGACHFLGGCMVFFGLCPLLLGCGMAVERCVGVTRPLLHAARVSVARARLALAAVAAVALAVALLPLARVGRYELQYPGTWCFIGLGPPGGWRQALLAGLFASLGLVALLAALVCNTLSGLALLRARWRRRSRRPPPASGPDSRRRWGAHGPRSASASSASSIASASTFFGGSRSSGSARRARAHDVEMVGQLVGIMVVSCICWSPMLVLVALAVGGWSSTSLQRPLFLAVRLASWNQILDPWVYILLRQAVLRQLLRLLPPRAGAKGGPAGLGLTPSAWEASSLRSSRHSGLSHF

[9] = biological target: Prostaglandin F2-alpha receptor (Homo sapiens, UniProt P43088); test: Binding affinity to human FP receptor by radioligand binding assay
Chain of Prostaglandin F2-alpha receptor (P43088 whole entry): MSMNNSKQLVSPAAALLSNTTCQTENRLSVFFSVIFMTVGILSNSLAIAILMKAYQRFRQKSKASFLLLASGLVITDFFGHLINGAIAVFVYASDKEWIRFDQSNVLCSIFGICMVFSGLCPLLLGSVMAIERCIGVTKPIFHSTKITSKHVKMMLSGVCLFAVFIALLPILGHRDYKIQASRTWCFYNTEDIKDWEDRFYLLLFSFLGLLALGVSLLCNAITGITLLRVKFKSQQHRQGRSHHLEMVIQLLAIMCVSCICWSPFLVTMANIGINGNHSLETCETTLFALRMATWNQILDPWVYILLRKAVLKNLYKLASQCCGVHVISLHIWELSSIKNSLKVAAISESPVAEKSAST

Homo sapiens [10] = species: Homo sapiens; test: Selectivity of human EP4 receptor over human EP3 receptor
Homo sapiens [11] = species: Homo sapiens; test: Selectivity of human EP2 receptor over human EP3 receptor
[12] = biological target: Prostaglandin E2 receptor EP2 subtype (Homo sapiens, UniProt P43116); test: Binding affinity to human EP2 receptor at 20 uM by radioligand binding assay
Chain of Prostaglandin E2 receptor EP2 subtype (P43116 whole entry): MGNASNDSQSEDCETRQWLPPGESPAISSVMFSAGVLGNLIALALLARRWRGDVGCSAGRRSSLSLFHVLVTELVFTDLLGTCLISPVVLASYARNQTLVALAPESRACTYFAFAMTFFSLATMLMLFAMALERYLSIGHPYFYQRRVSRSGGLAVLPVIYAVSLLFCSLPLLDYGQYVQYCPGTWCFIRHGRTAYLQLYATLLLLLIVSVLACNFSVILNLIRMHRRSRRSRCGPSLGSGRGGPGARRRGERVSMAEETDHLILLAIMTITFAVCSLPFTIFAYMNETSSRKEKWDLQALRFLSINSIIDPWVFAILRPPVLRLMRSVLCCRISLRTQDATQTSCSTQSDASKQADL

Homo sapiens [13] = species: Homo sapiens; test: Selectivity of human FP receptor over human EP3 receptor
[14] = biological target: T4, Prostaglandin E2 receptor EP4 subtype (Homo sapiens, UniProt P35408); test: Binding affinity to human EP4 receptor by radioligand binding assay
T4 sequence (P35408 whole entry): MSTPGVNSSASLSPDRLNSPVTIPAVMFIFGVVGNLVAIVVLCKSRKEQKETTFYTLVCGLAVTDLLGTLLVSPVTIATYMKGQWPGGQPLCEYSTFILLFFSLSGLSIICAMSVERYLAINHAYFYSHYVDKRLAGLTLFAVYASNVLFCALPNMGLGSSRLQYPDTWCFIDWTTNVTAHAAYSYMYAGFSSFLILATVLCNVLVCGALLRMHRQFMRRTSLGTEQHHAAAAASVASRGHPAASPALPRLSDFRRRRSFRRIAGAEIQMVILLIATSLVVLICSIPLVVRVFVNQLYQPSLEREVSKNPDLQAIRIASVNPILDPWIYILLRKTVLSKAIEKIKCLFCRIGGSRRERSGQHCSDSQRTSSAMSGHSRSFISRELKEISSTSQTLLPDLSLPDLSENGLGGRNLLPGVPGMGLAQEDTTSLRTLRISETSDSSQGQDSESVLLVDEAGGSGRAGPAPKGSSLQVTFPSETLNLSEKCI

[15] = biological target: T5, Prostaglandin E2 receptor EP1 subtype (Homo sapiens) (UniProt P34995); test: Binding affinity to human EP1 receptor at 20 uM by radioligand binding assay
T5 sequence (whole entry): T3 sequence (P34995 whole entry)

[16] = biological target: T4, Prostaglandin E2 receptor EP4 subtype; test: Binding affinity to human EP4 receptor at 20 uM by radioligand binding assay

Compound	IC50 [1] [nM]	fold change (FC) [2]	remaining at 0.5 h [3] [%]	remaining at 0.5 h [4] [%]	also measured
COC(=O)C12CCCC(/C=C/C(=O)NS(=O)(=O)c3ccc(F)c(F)c3)=C1N(Cc1ccc(Cl)cc1Cl)C(=O)C2 (configuration not stated)	20.6	22			
CC12CCCC(/C=C/C(=O)NS(=O)(=O)c3cc(Cl)c(Cl)s3)=C1N(Cc1ccc(Cl)cc1Cl)C(=O)C2 (configuration not stated)	2.3	38.4	60	58	
CC12CCCC(/C=C/C(=O)NS(=O)(=O)c3ccc(F)c(F)c3)=C1N(Cc1cccc(Cl)c1Cl)C(=O)C2 (configuration not stated)	3.4	7.8			IC50 [5]: 3.5 nM
CC12CCCC(/C=C/C(=O)NS(=O)(=O)c3cc(F)cc(F)c3)=C1N(Cc1cccc(Cl)c1Cl)C(=O)C2 (configuration not stated)	3.8	33.7			
CC12CCCC(/C=C/C(=O)NS(=O)(=O)c3cc(Cl)c(Cl)s3)=C1N(Cc1cccc(F)c1)C(=O)C2 (configuration not stated)	9.5	8.2	18	67	
CC12CCCC(/C=C/C(=O)NS(=O)(=O)c3cc(Cl)cc(Cl)c3)=C1N(Cc1ccc(F)c(F)c1)C(=O)C2 (configuration not stated)	5.6	26.8	45	68	IC50 [5]: 3.2 nM
Cc1cn(Cc2ccc(F)c(F)c2)c2c(/C=C/C(=O)NS(=O)(=O)c3cc(F)c(F)cc3F)cc(F)cc12					solubility [6]: < 40 µg/mL
CC1C(=O)N(Cc2ccc(F)c(F)c2)c2c(/C=C/C(=O)NS(=O)(=O)c3cc(F)c(F)cc3F)cccc21 (configuration not stated)					solubility [6]: 1580 µg/mL (≈ 2950 µM)
CC12CCCC(/C=C/C(=O)NS(=O)(=O)c3ccc(Cl)s3)=C1N(Cc1ccc(Cl)cc1Cl)C(=O)C2 (configuration not stated)	13.4	6.9	68	75	
CC12CCCC(/C=C/C(=O)NS(=O)(=O)c3cc(Cl)cc(Cl)c3)=C1N(Cc1ccc(Cl)cc1Cl)C(=O)C2 (configuration not stated)	9.8	61.2	62	70	
COC(=O)C12CCCC(/C=C/C(=O)NS(=O)(=O)c3cc(Cl)c(Cl)s3)=C1N(Cc1ccc(F)c(F)c1)C(=O)C2 (configuration not stated)	29.9	308			
CC12CCCC(/C=C/C(=O)NS(=O)(=O)c3cc(F)cc(F)c3)=C1N(Cc1ccc(F)c(F)c1)C(=O)C2 (configuration not stated)	9.2	217			
CC12CCCC(/C=C/C(=O)NS(=O)(=O)c3ccc(F)c(F)c3)=C1N(Cc1ccc(F)cc1)C(=O)C2 (configuration not stated)	2.5	15.9			
COC(=O)C12CCCC(/C=C/C(=O)NS(=O)(=O)c3cc(F)c(F)cc3F)=C1N(Cc1ccc(Cl)cc1Cl)C(=O)C2 (configuration not stated)	11.2	47.1			
CC12CCCC(/C=C/C(=O)NS(=O)(=O)c3cc(Cl)c(Cl)s3)=C1N(Cc1ccc(F)c(F)c1)C(=O)C2 (configuration not stated)	3.5	17.7	22	80	IC50 [5]: 5.2 nM

Second part, led by results:

IC50 [1] [nM]	fold change (FC) [2]	remaining at 0.5 h [3] [%]	remaining at 0.5 h [4] [%]	Compound	also measured
1.8	33.2			CC12CCCC(CCC(=O)NS(=O)(=O)c3cc(F)c(F)cc3F)=C1N(Cc1ccc(F)c(F)c1)C(=O)C2 (configuration not stated)	
557	25.7			C[C@]12CCC[C@@H](CCC(=O)NS(=O)(=O)c3cc(F)c(F)cc3F)[C@H]1N(Cc1ccc(F)c(F)c1)C(=O)C2	
5.6	6.2	84	76	COc1cccc(CN2C(=O)CC3(C)CCCC(/C=C/C(=O)NS(=O)(=O)c4cc(F)c(F)cc4F)=C23)c1 (configuration not stated)	
4.4	6.6	69	80	CC12CCCC(/C=C/C(=O)NS(=O)(=O)c3cc(Cl)c(Cl)s3)=C1N(Cc1cccc(Cl)c1Cl)C(=O)C2 (configuration not stated)	IC50 [5]: 1.7 nM
3.7	7	37	62	CC12CCCC(/C=C/C(=O)NS(=O)(=O)c3cc(F)c(F)cc3F)=C1N(Cc1ccc(Cl)cc1Cl)C(=O)C2 (configuration not stated)	Selectivity ratio (Homo sapiens [7]): > 1000; IC50 [8]: 11600 nM; IC50 [9]: 7600 nM; Selectivity ratio (Homo sapiens [10]): > 1000; Selectivity ratio (Homo sapiens [11]): > 1000; Activity [12]: inactive; Selectivity ratio (Homo sapiens [13]): > 1000; IC50 [14]: 20800 nM
3.4	18			CC12CCCC(/C=C/C(=O)NS(=O)(=O)c3ccc(F)c(F)c3)=C1N(Cc1ccc(Cl)cc1Cl)C(=O)C2 (configuration not stated)	
2.2	16.3			CC12CCCC(/C=C/C(=O)NS(=O)(=O)c3cc(Cl)c(Cl)s3)=C1N(Cc1cccc(Cl)c1)C(=O)C2 (configuration not stated)	
57.2	25.2	79	78	CC12CCCC(/C=C/C(=O)NS(=O)(=O)c3cccs3)=C1N(Cc1ccc(Cl)cc1Cl)C(=O)C2 (configuration not stated)	
15.2	21.2	64	70	CC12CCCC(/C=C/C(=O)NS(=O)(=O)c3ccc(F)cc3)=C1N(Cc1ccc(Cl)cc1Cl)C(=O)C2 (configuration not stated)	
5.6	62.4			COc1cccc(CN2C(=O)CC3(C)CCCC(/C=C/C(=O)NS(=O)(=O)c4cc(F)cc(F)c4)=C23)c1 (configuration not stated)	
4.3	5.8	50	49	CC12CCCC(/C=C/C(=O)NS(=O)(=O)c3cc(F)c(F)cc3F)=C1N(Cc1cccc(Cl)c1Cl)C(=O)C2 (configuration not stated)	Selectivity ratio (Homo sapiens [7]): > 1000; IC50 [9]: 7400 nM; Selectivity ratio (Homo sapiens [10]): > 1000; Selectivity ratio (Homo sapiens [11]): > 1000; Activity [12]: inactive; Selectivity ratio (Homo sapiens [13]): > 1000; Activity [15]: inactive; IC50 [5]: 4.5 nM; Activity [16]: inactive
84.1	5.4			CC12CCCC(/C=C/C(=O)NS(=O)(=O)c3cc(F)cc(F)c3)=C1N(Cc1ccc(F)cc1)C(=O)C2 (configuration not stated)	Selectivity ratio (Homo sapiens [7]): > 1000; IC50 [9]: 4200 nM; Selectivity ratio (Homo sapiens [10]): > 1000; Selectivity ratio (Homo sapiens [11]): > 1000; Activity [12]: inactive; Selectivity ratio (Homo sapiens [13]): > 1000; Activity [15]: inactive; Activity [16]: inactive
6.4	4.8	64	62	COc1cccc(CN2C(=O)CC3(C)CCCC(/C=C/C(=O)NS(=O)(=O)c4cc(Cl)c(Cl)s4)=C23)c1 (configuration not stated)	Selectivity ratio (Homo sapiens [7]): > 1000; IC50 [9]: 6100 nM; Selectivity ratio (Homo sapiens [10]): > 1000; Selectivity ratio (Homo sapiens [11]): > 1000; Activity [12]: inactive; Selectivity ratio (Homo sapiens [13]): > 1000; Activity [15]: inactive; IC50 [5]: 5.8 nM; Activity [16]: inactive
6.8	7.4	54	64	CC12CCCC(/C=C/C(=O)NS(=O)(=O)c3cc(Cl)c(Cl)s3)=C1N(Cc1ccc3ccccc3c1)C(=O)C2 (configuration not stated)	Selectivity ratio (Homo sapiens [7]): > 1000; IC50 [8]: 6900 nM; IC50 [9]: 10200 nM; Selectivity ratio (Homo sapiens [10]): > 1000; Selectivity ratio (Homo sapiens [11]): > 1000; Activity [12]: inactive; Selectivity ratio (Homo sapiens [13]): > 1000; Activity [16]: inactive
3.8	3	50	74	CC12CCCC(/C=C/C(=O)NS(=O)(=O)c3cc(Cl)c(Cl)s3)=C1N(Cc1ccc(F)cc1)C(=O)C2 (configuration not stated)	Selectivity ratio (Homo sapiens [7]): > 1000; IC50 [9]: 27400 nM; Selectivity ratio (Homo sapiens [10]): > 1000; Selectivity ratio (Homo sapiens [11]): > 1000; Activity [12]: inactive; Selectivity ratio (Homo sapiens [13]): > 1000; Activity [15]: inactive; Activity [16]: inactive
